Hits are enriched below; roughly 0.85% of the tested compounds scored in any of these assays.
V1R ag counter = activates human V1a receptor in oxytocin agonist counter-screen. hit rate 0.25% among 320,000. activation, % at 3 µM. P37288. AID 2797. CHO-V1R cells, Fluo-8 calcium fluorescence, agonist mode; 0% DMSO, 100% 3 nM vasopressin;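 active = activation above the mean activation of all tested compounds plus 3 SD, per screening run, cut at about 20% in these data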;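 note: signal is peak over basal fluorescence ratio across a 100 second FLIPR read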
OXTR ag = activates the human oxytocin receptor. P30559. CHO-OTR cells, Fluo-8 calcium fluorescence; normalized: DMSO 0%, oxytocin 100%. activation, % at 3 µM. hit rate 0.32% among 320,000;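 active = activation above the mean of all tested compounds plus 3 SD, cutoff set per screening run, cut at about 20% in these data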;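 note: peak over basal fluorescence ratio from a 100 s FLIPR kinetic read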
Target sequence (P30559 whole entry, looked up): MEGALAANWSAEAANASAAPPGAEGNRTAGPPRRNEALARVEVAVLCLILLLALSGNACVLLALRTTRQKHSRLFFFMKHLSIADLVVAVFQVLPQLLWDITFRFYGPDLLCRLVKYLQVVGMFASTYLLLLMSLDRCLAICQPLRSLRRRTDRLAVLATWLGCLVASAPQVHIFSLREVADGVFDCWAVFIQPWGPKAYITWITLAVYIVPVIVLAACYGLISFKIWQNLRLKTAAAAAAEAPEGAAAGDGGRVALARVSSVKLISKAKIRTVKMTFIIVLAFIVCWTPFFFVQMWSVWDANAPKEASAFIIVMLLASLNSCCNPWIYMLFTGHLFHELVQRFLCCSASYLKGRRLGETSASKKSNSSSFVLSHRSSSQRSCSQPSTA
TRPN1 ag = agonists of zebrafish TRPN1 channel. HEK293 zebrafish TRPN1-YFP, Fluo-8 calcium fluorescence; 100% = response to 87 µM carbachol. activation, % at 3 µM. hit rate 0.18% among 220,000;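 active = activation above its plate's cutoff, the mean activation of test wells on that plate plus 3 SD, cut at about 19% in these data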;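 note: 0% = DMSO alone and 100% = 87 µM carbachol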
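Control set: carbachol 87 µM as high control, DMSO as low control; system: HEK293 stable line with zebrafish TRPN1-YFP; read-out: % activation versus carbachol response; detection: intracellular calcium fluorescence with Fluo-8; doses: single test compound dose, 3 µM nominal, 0.3% DMSO; schedule: dye 1 h 37 °C plus 30 min RT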
TRPML3 agonist = human mucolipin-3 channel agonism; Q8TDD5; HEK293 TRPML3-YFP, Fluo-8 calcium fluorescence; 100% = the carbachol control signal; activation, % at 3 µM; hit rate 0.29% among 220,000; AID 1448;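 active = activation above its plate's cutoff, the mean activation of the plate's test wells plus 3 SD, cut at about 12% in these data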;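 note: 0% = DMSO only wells and 100% = carbachol wells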
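Material: HEK293 cells stably carrying human TRPML3-YFP; compound dosing: single dose, 3 µM final nominal compound, 0.3% DMSO final; incubation: 1-h 37 °C dye load, 5-s basal, 120-s post-compound reads; technique: Fluo-8 intracellular calcium fluorescence, excitation 470-495 nm, emission 515-575 nm; read-out basis: percent activation from peak-to-basal fluorescence ratio, scaled between DMSO and carbachol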
CRFR2-BP ag = agonists of human CRF-binding protein/CRF-R2 receptor complex | HEK293 CRF-R2/CRF-BP, calcium dye fluorescence (FLIPR); percent of saturating CRF peptide response | activation, % at 13.2 µM | hit rate 0.46% among 350,000 | AID 588473;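 active = activation of at least 50%, plus an integration ratio under a set limit after plate pattern correction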;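 note: plate controls were neutral control wells without compound for no effect and CRF at EC100 for full effect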
OXTR potentiate = potentiates the human oxytocin receptor response; CHO-OTR cells, Fluo-8 calcium fluorescence, potentiator mode; 0% = oxytocin EC15, 100% = EC100; activation, % at 3 µM; hit rate 0.061% among 320,000; AID 2445;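 active = activation above that plate's cutoff, the mean activation of tested compounds plus 3 SD, cut at about 6.6% in these data, passing the limit was not always enough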;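 note: 100% uses oxytocin at 75 nM as the full agonist control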
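Dosing: Single dose, 3.0 µM nominal final compound concentration | Material: Human OTR in CHO cells | Technique: Kinetic Fluo-8 calcium fluorescence | Benchmarks: EC15 oxytocin alone as 0%, 75 nM oxytocin as 100% | Probe or stimulus: Oxytocin at about EC15, sub-maximal agonist stimulus | Incubation: Compound 6 min at room temperature before oxytocin, 100 s read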
OXTR ag confirm = confirmation of human oxytocin receptor agonists; shares compounds with OXTR ag; CHO-OTR cells, Fluo-8 calcium fluorescence, agonist; activation, % at 3 µM; hit rate 20% among 390; AID 434963;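 active = mean activation above about 20% derived from the earlier single-dose screen, limit read from the data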;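 note: peak over minimum fluorescence ratio per well during a 100 second FLIPR read; 0% = DMSO alone and 100% = oxytocin high control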
V1R ag counter 3x = V1R agonism in triplicate, counter-screen for OXTR agonists; CHO-V1R cells, Fluo-8 calcium fluorescence, agonist; shares compounds with OXTR ag; hit rate 10% among 390; activation, % at 3 µM;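 active = mean activation over triplicate exceeds the hit threshold set in the earlier primary screen, cut at about 20% in these data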;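 note: peak over basal fluorescence ratio within a 100 second read; 0% = DMSO alone and 100% = 3 nM vasopressin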
An asterisk follows results filed as active; . = not tested or not shown.

SMILES	V1R ag counter	OXTR ag	TRPN1 ag	TRPML3 agonist	CRFR2-BP ag	OXTR potentiate	OXTR ag confirm	V1R ag counter 3x
CC(=O)Nc1ccc(OCC(O)Cn2c3ccccc3c3ccccc32)c(C)c1 (configuration not stated)	13	22*	5	2	6	-13	9	8
NCc1ccccc1	0	0	.	.	1	2	.	.
COC(=O)C1=C(C)N(Cc2ccccc2)C(=NCc2ccccc2)N[C@H]1c1cccc(C(F)(F)F)c1	10	22*	.	.	4	-5	12	4
CCOc1cc(/C=C2\SC(=S)N(NS(=O)(=O)c3ccccc3)C2=O)ccc1O	12	8	.	.	7	-19	.	.
CCOc1ccc(/C=C/C2=Cc3c(sc(NC(=O)CSc4n[nH]c(N)n4)c3C#N)C(C)(C)C2)cc1	9	27*	7	3	34	2	12	7
CCOc1cc(CNCCO)cc(Br)c1OCc1ccc(Cl)cc1Cl	4	21*	1	2	0	-18	15	1
Cc1[nH]n(-c2ccccc2)c(=O)c1/C=N/N1C(=O)c2ccc3c4c(ccc(c24)C1=O)CC3	-1	-2	-3	0	18	1	.	.
COC(=O)C1=C(C)N(Cc2ccccc2)C(=NCc2ccc(OC)cc2)N[C@H]1c1cccc(F)c1	20	24*	.	.	10	-15	7	2
COC(=O)C1=C(C)N(Cc2ccccc2)C(=NCc2cccc(Cl)c2)N[C@H]1c1cccc(F)c1	13	22*	.	.	3	-10	12	6
Cc1cccc2sc(NC(=O)CCNS(=O)(=O)c3cccc4nonc34)nc12	13	20*	3	1	6	-12	4	3
O=c1c2ccccc2ncn1-c1ccc([N+](=O)[O-])cc1[N+](=O)[O-]	15	21*	.	.	13	-16	0	1
Cc1cc(C)c(C)c(S(=O)(=O)NCC(=O)Nc2ccc(F)cc2)c1C	3	0	.	.	-1	-9	.	.
COc1cccc(N=C2NC(=O)/C(=C/c3cc([N+](=O)[O-])ccc3O)S2)c1	7	4	.	.	38	-8	.	.
OCCC1CN(Cc2cccc3nccnc23)CCN1Cc1ccc(F)cc1 (configuration not stated)	0	1	-1	0	-1	4	.	.
CC1=NN2C(=N)/C(=C\c3cc(C)n(Cc4ccccc4)c3C)C(=O)N=C2S1	8	22*	2	0	-1	-19	4	8
Cc1ccccc1Cn1nnc(C(=O)Nc2cccc(C)c2C)c1N	17	22*	9	5	9	-7	22*	14
Cc1ccc(Oc2ccc(NC(=O)Cn3ccsc3=N)cc2)cc1	9	23*	1	1	8	-29	12	3
CCOC(=O)Oc1c(OC)cc(C(=O)O[C@@H]2C[C@@H]3CN4CCc5c([nH]c6cc(OC)ccc56)[C@H]4C[C@@H]3[C@H](C(=O)OC)[C@H]2OC)cc1OC	0	0	.	.	6	-6	.	.
COc1ccc(OC[C@@H](O)CNC(=O)c2cccc3c2C(=O)c2ccc(Cl)cc2S3(=O)=O)cc1	0	-1	.	.	-1	-3	.	.
O=C(NCc1ccccc1)c1ccc2c(=O)[nH]c3c(C(=O)NCC4CCCO4)sc(=S)n3c2c1 (configuration not stated)	-1	-1	0	0	-4	-8	.	.
O=C(COc1ccc(S(=O)(=O)N2CCOCC2)cc1)NCCN1CCOCC1	-1	0	.	.	-1	-2	.	.
OC(CNC1CCCc2ccccc21)COc1ccc2ccccc2c1 (configuration not stated)	7	11	1	0	-2	-16	.	.
CCOc1ccc(NS(=O)(=O)c2ccc(C(=O)NCC(C)(C)N3CCOCC3)cc2)cc1	8	7	.	.	9	-4	.	.
Cc1ccc(OCCNc2cc(N3CCN(CCO)CC3)ccc2[N+](=O)[O-])cc1C	13	23*	6	1	3	-10	4	1
C=CCN1C=CC(=CC=C(C#N)C#N)C=C1	19	23*	3	1	67*	-6	25*	30*
SMILES	V1R ag counter	OXTR ag	TRPN1 ag	TRPML3 agonist	CRFR2-BP ag	OXTR potentiate	OXTR ag confirm	V1R ag counter 3x
CCN1CCN(c2nc3ccccn3c(=O)c2C=O)CC1	2	0	.	.	6	-11	.	.
COC(C(=O)Nc1ccc(S(=O)(=O)Nc2ccc(F)cc2)cc1)c1ccccc1 (configuration not stated)	16	20*	15	6	12	-10	23*	14
COc1ccc(C(=O)Nc2ccc(N3CCN(C(C)=O)CC3)cc2)cc1[N+](=O)[O-]	-1	25*	1	1	.	-12	1	0
O=C(Nc1ccc(OCC(F)(F)C(F)F)c(C(F)(F)F)c1)c1ccccc1	3	11	10	3	1	-18	.	.
O=C(Oc1ccc(-c2cn3c(n2)SCC3)cc1)c1ccccc1	13	27*	11	3	1	-12	9	8
COc1cccc(/C=N/Nc2snc(SC)c2C#N)c1O	13	21*	11	10	69*	-10	20*	11
CC(Sc1ccc(Cl)cc1)C(=O)Nc1ccc(S(=O)(=O)N2CCOCC2)cc1 (configuration not stated)	13	29*	9	6	40	-23	21*	10
COc1cccc(N2CCN(C(=O)c3cc(C)oc3C)CC2)c1	1	0	.	.	-1	-8	.	.
CC(=O)Nc1ccc(NC(=O)C(C)OC(=O)/C(C#N)=C/c2ccc(N(C)C)cc2)cc1 (configuration not stated)	16	20*	.	.	39	-23	13	13
COc1ccc(Cl)cc1C(=O)NNC(=S)NC(=O)c1cc(-c2ccc(Cl)cc2)nc2ccccc12	3	8	-3	1	25	-17	.	.
O=C(Nc1nc(-c2nc3ccccc3s2)cs1)c1ccc(S(=O)(=O)N2CCOCC2)cc1	16	21*	1	0	0	-15	6	8
CCn1c(=O)c(C(=O)Nc2ncccc2C)c(O)c2ccccc21	20	32*	14	3	10	-6	6	33*
O=C(Nc1ccc(C(=O)NCCCN2CCCCC2)cc1)C1=CSCCO1	1	0	.	.	-1	-5	.	.
CCOC(=O)NC(NCc1cccc(C(F)(F)F)c1)(C(F)(F)F)C(F)(F)F	0	25*	1	1	5	-10	-1	0
Cc1nc2ccccc2n1CCC(=O)O	-1	1	0	1	0	-4	.	.
CCn1c2ccccc2c2cc(CNCc3ccc(OC)cc3OC)ccc21	5	23*	0	1	2	-12	5	2
O=c1c2[nH]c3ccccc3c2ncn1Cc1ccco1	-1	-2	-1	0	-2	0	.	.
